Measured values taken from ChEMBL document CHEMBL1165888, “Synthesis and study of antiproliferative activity of novel thienopyrimidines on glioblastoma cells” (Eur J Med Chem, 2010).

System: DBTRG-05MG
Experiment: Cytotoxicity against human DBTRG-05MG cells after 72 hrs by MTT assay
Assay type: functional, cell-based
Method in brief: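 DBTRG.05-MG cells were grown in RPMI 1640 with 10% heat-inactivated FCS at 37 °C and 5% CO₂. They were seeded at 6×10^3 per well, cultured 72 h, then exposed 72 h to serial dilutions in DMSO (≤1%, ≤200 μM). Viability was read by MTT (0.5 mg/mL, 37 °C), DMSO-solubilized, A570/630, as % of untreated wells. IC50 came from curves; triplicates, mean ± SD.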

Compound | IC50 [µM]
c1ccc(Nc2ncnc3sc4ccccc4c23)cc1 | 109
COc1ccccc1Nc1ncnc2sc3c(c12)CCCC3 | 571
Cc1ccccc1Nc1ncnc2sc3c(c12)CCCC3 | 474
COc1ccc(Nc2ncnc3sc4ccccc4c23)cc1 | 117
CN(C)c1ncnc2sc3c(c12)CCCC3 | 149
COc1ccccc1Nc1ncnc2sc3ccccc3c12 | 41.2
CN(C)c1ncnc2sc3ccccc3c12 | 138
COc1ccc(Nc2ncnc3sc4c(c23)CCCC4)cc1 | 152
c1ccc(Nc2ncnc3sc4c(c23)CCCC4)cc1 | 585
Cc1ccccc1Nc1ncnc2sc3ccccc3c12 | 61.8
